The campaign covered roughly 360,000 compounds. About 5,400 (1.5%) were called active.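 How the source made its calls: active means inhibition above a per-plate cutoff, the mean inhibition of test compounds on that plate plus 3 SD (cut at about 49% in these data); inactive means the rest.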 The entries come from a sample that favours actives as a whole.
Target: Trace amine-associated receptor 1 (Homo sapiens) (UniProt Q96RJ0)
Assay: blockers of beta-PEA-driven TAAR1 calcium signal – Fluo-8 calcium fluorescence, CHO RD-HGA16 cells, primary screen (AID 624466);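 further: 0% = DMSO plus EC80 beta-PEA response and 100% = DMSO alone without agonist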
Settings: CHO RD-HGA16 TAAR1, Fluo-8 calcium fluorescence, antagonist; at 3 µM; active compounds read high
Summary of the method: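 System: CHO RD-HGA16 cells bearing hTAAR1. Reagent: EC80 β-phenethylamine stimulus. Schedule: seeding 17-24 h prior, 75-min 37 °C, 30-min RT dye loading. Signal: Fluo-8 intracellular calcium dye fluorescence, real-time kinetic reads. Read-out: % inhibition from peak post-agonist over basal fluorescence ratio. Benchmarks: vehicle wells and EC80 agonist wells. Replicates: n of 1.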

Chain of Trace amine-associated receptor 1 (Homo sapiens) (Q96RJ0 whole entry, looked up): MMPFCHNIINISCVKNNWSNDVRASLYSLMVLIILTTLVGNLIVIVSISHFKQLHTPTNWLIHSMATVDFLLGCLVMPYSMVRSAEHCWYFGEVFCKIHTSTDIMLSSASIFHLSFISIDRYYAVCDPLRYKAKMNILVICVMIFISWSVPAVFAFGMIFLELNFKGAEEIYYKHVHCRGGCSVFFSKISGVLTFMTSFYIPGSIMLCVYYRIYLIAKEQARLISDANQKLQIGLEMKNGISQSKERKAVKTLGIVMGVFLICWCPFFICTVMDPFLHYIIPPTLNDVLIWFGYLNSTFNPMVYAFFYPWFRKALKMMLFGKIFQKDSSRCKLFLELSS

`Cc1ccc(N)cc1CN1CCN(c2ncc(Cc3ccccc3)cn2)CC1` was tested. Which inhibition did it give?
The inhibition was -11.9% (inactive).

For `O=C(Cc1ccccc1)Nc1cccc(C(=O)N/N=C/c2ccco2)c1`, which inhibition is on record?
Its inhibition is 7.95% (inactive).

With `Cc1cc(Cl)ccc1OCCCC(=O)NCc1ccncc1` as the molecule, how does the inhibition read?
The inhibition was 3.15% (inactive).

For `COc1ccc(-c2cc(C(=O)Nc3ccccc3O)c3ccccc3n2)cc1`, which inhibition is on record?
The inhibition was 86.9% (active).

`Cc1cc(NC(=O)COC(=O)c2ccc(F)c(S(=O)(=O)N3CCOCC3)c2)no1` was tested. Which inhibition did it give?
The inhibition was -19.8% (inactive).

Which inhibition does the source give for `OC(COc1ccccc1)CN1CCN(c2cccc(Cl)c2)CC1` (centres undefined) here?
Its inhibition is -33.9% (inactive).

How did the inhibition turn out when `COc1cc(NC(=O)C2=CC(c3ccco3)=NS(=O)(=O)N2C)cc(OC)c1OC` was run?
The inhibition was -8.05% (inactive).

With `CCOC(=O)C1CCCN(C(=O)c2cccc(S(=O)(=O)N3CCOCC3)c2)C1` (centres undefined) as the molecule, how does the inhibition read?
Its inhibition is -16.4% (inactive).

For `COC(=O)c1ccc2c(c1)S(=O)(=O)NC2C` (centres undefined), which inhibition is on record?
The inhibition was 4.99% (inactive).

How did the inhibition turn out when `COc1ccc(NC(=O)C(c2ccncc2)n2c(=O)c(-c3cc4ccccc4[nH]3)nc3ccccc32)cc1` (centres undefined) was run?
The inhibition was -5.75% (inactive).

`CCC(=O)c1ccc(OCC(O)CN2CCN(c3cccc(C(F)(F)F)c3)CC2)cc1` (centres undefined) was tested. Which inhibition did it give?
Its inhibition is 19.9% (inactive).

How did the inhibition turn out when `COc1cc(NS(=O)(=O)c2ccc(N/C=C(\C=O)c3nc4cc(Cl)ccc4o3)cc2)nc(OC)n1` was run?
Its inhibition is 16.2% (inactive).

How did the inhibition turn out when `CC(C)OCCCNc1ncnc2c1[nH]c1ccc(F)cc12` was run?
Its inhibition is 51.5% (active).

For `C=CCn1c(SCc2c(C(=O)OC)sc(N)c2C(=O)OC)nnc1-c1ccc(Cl)cc1`, which inhibition is on record?
Its inhibition is 34.7% (inactive).

`Cc1ccc(N2CC(C(=O)N3CCC4(CC3)CC(=O)c3ccccc3O4)CC2=O)cc1C` (centres undefined) was tested. Which inhibition did it give?
Its inhibition is -12.3% (inactive).

How did the inhibition turn out when `COc1ccc(-c2cc3nc(C)c(CCC(=O)NC(C)CCc4ccco4)c(C)n3n2)c(OC)c1` (centres undefined) was run?
The inhibition was 8.4% (inactive).

How did the inhibition turn out when `COC(=O)[C@@]12C[C@@H](CC(=O)NCCCCc3ccccc3)C(=O)N(CCc3ccc(OC)c(OC)c3)C1=CCC(C)(C)C2` was run?
The inhibition was 22.4% (inactive).

With `COC(=O)C1=C(C)N(Cc2cccc(C(F)(F)F)c2)C(=NCc2ccccc2)NC1c1ccc(Cl)cc1` (centres undefined) as the molecule, how does the inhibition read?
The inhibition was 46% (inactive).

How did the inhibition turn out when `CC(C)CC(=O)NC(=S)NCc1ccccc1` was run?
Its inhibition is -16.9% (inactive).

`COc1ccc(CNC(=O)COc2cccnc2[N+](=O)[O-])cc1` was tested. Which inhibition did it give?
The inhibition was -4.68% (inactive).

Which inhibition does the source give for `CC(=O)n1cc([C@H]2C=C(C(=O)N3CCOCC3)O[C@@H](OCc3ccc(CO)cc3)C2)c2ccccc21` here?
Its inhibition is 51.8% (active).

`COC(=O)C1=C(C(=O)OC)C2C=C(C(C)C)C1C(=O)C2(C)O` (centres undefined) was tested. Which inhibition did it give?
The inhibition was -37.3% (inactive).

For `Cc1nc(N2CCOCC2)c2c(C)c(C(=O)Nc3ccc(C(F)(F)F)cc3)sc2n1`, which inhibition is on record?
The inhibition was 15.7% (inactive).

With `O=C(NCc1ccc2c(c1)OCO2)c1c(-c2ccsc2)sc2ccccc12` as the molecule, how does the inhibition read?
Its inhibition is 77.1% (active).

How did the inhibition turn out when `Cc1cc2c(cc1S(=O)(=O)CCC(=O)NCc1ccccc1)OCC(=O)N2` was run?
Its inhibition is 8.55% (inactive).

With `CN(CC(=O)O)S(=O)(=O)c1ccc2oc3ccccc3c2c1` as the molecule, how does the inhibition read?
Its inhibition is -5.94% (inactive).

Which inhibition does the source give for `C=CCc1cc(S(=O)(=O)c2ccc(O)c(CC=C)c2)ccc1O` here?
The inhibition was 56.9% (active).

With `COc1ccccc1-c1ccc([C@@H]2C[C@H]3[C@H](CON3C)CN2S(=O)(=O)c2cc(Cl)cc(Cl)c2)cc1` as the molecule, how does the inhibition read?
The inhibition was -24.5% (inactive).

Which inhibition does the source give for `COc1ccc(-c2ccc3c(n2)CCCN3S(=O)(=O)c2ccc(C)cc2)cc1` here?
The inhibition was 24% (inactive).

`CCCn1nc(C(=O)Nc2ccc3nc(C)sc3c2)c2ccccc2c1=O` was tested. Which inhibition did it give?
The inhibition was -20.5% (inactive).

How did the inhibition turn out when `Cc1nc(N2CCN(c3ccccn3)CC2)c2c(C)c(C(=O)Nc3ccc(F)cc3)sc2n1` was run?
Its inhibition is 58% (active).

With `O=C(Nc1nnc(SCc2c(Cl)cccc2Cl)s1)c1cccc([N+](=O)[O-])c1` as the molecule, how does the inhibition read?
The inhibition was -16.3% (inactive).

With `CCC(C(=O)Nc1c(C)cccc1C)n1c(-c2cc(C)cs2)nc2ccccc21` (centres undefined) as the molecule, how does the inhibition read?
The inhibition was -17.6% (inactive).

With `CN(C)S(=O)(=O)c1cccc(NC(=O)COc2ccc3ccccc3c2)c1` as the molecule, how does the inhibition read?
The inhibition was 30.8% (inactive).

How did the inhibition turn out when `CCOc1ccc(N(C)S(=O)(=O)c2cnc[nH]2)cc1` was run?
The inhibition was -13.2% (inactive).

How did the inhibition turn out when `COc1ccc(-c2cc(C(=O)N(C)Cc3ccccc3)c3ccccc3n2)cc1` was run?
The inhibition was 62.6% (active).

For `O=C(COC(=O)C12CC3CC(CC(O)(C3)C1)C2)NC12CC3CC(CC(C3)C1)C2`, which inhibition is on record?
The inhibition was -12.3% (inactive).

With `Cc1cccc(-c2nc3ccc(C(=O)NCCN4CCN(C)CC4)cc3nc2-c2cccc(C)c2)c1` as the molecule, how does the inhibition read?
The inhibition was -13.7% (inactive).

`CC(=O)OCC1(O)CC23CCC4c5ccoc5CCC4(C)C2CCC1C3` (centres undefined) was tested. Which inhibition did it give?
The inhibition was 13.6% (inactive).

For `C[C@@H]1CC2=C(C(=O)OC(C)(C)O2)[C@@H](C2CC2)O1`, which inhibition is on record?
The inhibition was -2.56% (inactive).

`COc1ccc(S(=O)(=O)N(CC(=O)N/N=C/c2ccc(C(=O)O)cc2)Cc2ccccc2)cc1OC` was tested. Which inhibition did it give?
Its inhibition is -28.3% (inactive).

How did the inhibition turn out when `CC1CCCN(C(C(=O)Nc2ccc(C(C)C)cc2)c2ccc3c(c2)OCO3)C1` (centres undefined) was run?
Its inhibition is -12.3% (inactive).

Which inhibition does the source give for `CN(CC(=O)NCc1ccc(Cl)cc1)S(=O)(=O)c1cccs1` here?
Its inhibition is -2.12% (inactive).

With `Cc1noc(C)c1S(=O)(=O)N(CC(=O)Nc1ccc2c(c1)OCCO2)c1ccc(C(C)C)cc1` as the molecule, how does the inhibition read?
The inhibition was 52.7% (active).

Which inhibition does the source give for `O=C(NC1CCC(O)CC1)c1ccccc1OCc1ccc(F)cc1` (centres undefined) here?
The inhibition was -21.4% (inactive).

`COC(=O)c1ccccc1SC1CC(=O)N(c2cccc(C)c2)C1=O` (centres undefined) was tested. Which inhibition did it give?
Its inhibition is -3.32% (inactive).

For `COC(=O)C1=C(C)N(Cc2ccc(C(F)(F)F)cc2)C(=NCc2ccc(C(F)(F)F)cc2)NC1c1cccc(Cl)c1` (centres undefined), which inhibition is on record?
The inhibition was 12.3% (inactive).

Which inhibition does the source give for `O=C(CN1CCN(S(=O)(=O)c2cccc(Cl)c2)CC1)N1CCCCC1` here?
The inhibition was 6.11% (inactive).

`CCn1c(COc2c(C)cccc2C)nnc1SCc1nc2ccccc2c(=O)[nH]1` was tested. Which inhibition did it give?
The inhibition was 2.03% (inactive).

`COc1ccc(CNC(=O)C2(CC3CC(c4ccccc4)=NO3)CCN(C(=O)c3cccc(O)c3)CC2)cc1` (centres undefined) was tested. Which inhibition did it give?
The inhibition was 33.5% (inactive).

For `Cc1noc(C)c1NC(=O)Nc1ccc2c(c1)C(=O)N([C@H](C)CO)C[C@H](C)[C@H](CN(C)Cc1ccncc1)OCCCC[C@@H](C)O2`, which inhibition is on record?
The inhibition was 8.35% (inactive).

Which inhibition does the source give for `O=C(Nc1cc(Br)ccc1F)c1nc[nH]c1C(=O)NCc1ccccc1` here?
Its inhibition is -18.3% (inactive).

How did the inhibition turn out when `Cc1ccccc1S(=O)(=O)N1[C@@H](c2cccc(Cl)c2)C(C(=O)O)=CC[C@H]1c1ccc(Cl)cc1` was run?
Its inhibition is 50.1% (active).

For `Cc1cc(C)n2nc(C(=O)Oc3ccc4c(c3)OCO4)nc2n1`, which inhibition is on record?
The inhibition was 2.03% (inactive).

From PubChem BioAssay AID624466 (The Scripps Research Institute Molecular Screening Center, 2012)
